EBV gp42 inh: inhibitors of Epstein-Barr virus glycoprotein 42; inhibition, % (tested at 21.74 µM); Fluorescence polarization binding assay, mP read-out; Q1HVG2; 0.42% of 220,000 active; in the data active = inhibition above about 50%
Target sequence (Q1HVG2 whole entry, looked up): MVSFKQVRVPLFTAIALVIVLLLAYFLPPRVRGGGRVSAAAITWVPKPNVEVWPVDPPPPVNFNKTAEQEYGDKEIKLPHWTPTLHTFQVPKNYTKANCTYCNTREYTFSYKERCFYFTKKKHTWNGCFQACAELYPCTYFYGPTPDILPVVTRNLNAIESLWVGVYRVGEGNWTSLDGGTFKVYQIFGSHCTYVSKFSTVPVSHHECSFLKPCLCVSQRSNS
TbMetRS inhib: blocks T. brucei methionyl-tRNA synthetase activity; purified T. brucei MetRS, ATP depletion, Kinase-Glo luminescence; inhibition, % at 11.9 µM; 0.4% of 360,000 active;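 active = inhibition above a per-plate cutoff of the control wells' mean inhibition plus 3 SD, cut at about 5.5% in these data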
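Test system – parasite MetRS enzyme · Reagent – substrates ATP, L-methionine and bulk Escherichia coli tRNA · Doses – 11.9 µM compound single dose, 0.9% DMSO · Times – 15 min enzyme-compound preincubation, 2 h reaction, 10 min detection, 25 °C · Signal – Kinase-Glo luminescence, ATP depletion format · Controls – DMSO-only wells as low control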
CHOP inh: CHOP inhibition in unfolded protein response; inhibition, % at 10 µM; 3.8% of 220,000 active; AID 2732; CHO-K1 CHOP-promoter luciferase, tunicamycin-induced, 15-18 h;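 active = compounds that reduced the stress-induced luciferase reporter signal by more than about 70% of percent inhibition, limit read from the data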
WT yeast gro inh: growth inhibition of WT yeast, mitochondrial fusion screen; mitochondrial fusion phenotypic screen, WT strain; inhibition, % at 10 µM; 2.1% of 190,000 active; AID 1362; in the data active = inhibition above about 58%; tested in S. cerevisiae
MPTP inh: blocks calcium-induced mitochondrial swelling; isolated mouse mitochondria, Ca2+ swelling absorbance, 30 min; inhibition, % at 10 µM; 1.4% of 360,000 active; AID 602449;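 active = inhibition of 50% or more, scaled per plate between neutral and stimulator controls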
GRIN3A LBD mod: NR3A (human) ligand-binding domain modulation; Tm shift relative to glycine control, % at 25 µM; NR3A LBD differential scanning fluorimetry, Tm shift; 0% = protein alone, 100% = glycine-bound protein; 2.5% of 340,000 active;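 active = melting temperature shift of at least 10% of the positive control shift, at one fixed dose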
Hits are given with their value; i = inactive; nt = not tested or not shown. A selection: hits, their analogues and other compounds. The true share with any hit is near 6.4%.

SMILES	EBV gp42 inh	TbMetRS inhib	CHOP inh	WT yeast gro inh	MPTP inh	GRIN3A LBD mod
CC1(C)CC(=O)C(C=Nc2ccccc2)=C(O)C1	i	i	i	i	i	i
O=C(NC1CCCCC1)N1CCCC(c2nc(-c3ccc(S(=O)(=O)N4CCCC4)cc3)no2)C1 (stereo not given)	i	i	i	i	i	i
CC(c1ccco1)N(C(=O)C12CC3CC(CC(C)(C3)C1)C2)c1ccccn1 (stereo not given)	i	i	87.2	i	i	i
CN1CCc2c(sc3c2C(=O)NC(c2cn(Cc4ccccc4)c4ccccc24)N3)C1 (stereo not given)	i	i	79	i	i	i
O=C(N/N=C/c1ccc(O)cc1)c1ccc(NC(=O)c2ccccc2Br)cc1	i	i	i	i	i	18
CC1(C)CC(C)(O)P(=O)(c2ccccc2)O1 (stereo not given)	i	i	i	i	i	i
C[C@H]1CN([C@@H](C)CO)C(=O)c2cccc(NC(=O)Nc3ccc(C(F)(F)F)cc3)c2O[C@@H]1CN(C)S(=O)(=O)c1ccc(Cl)cc1	nt	i	nt	nt	i	23
O=C(Nc1nc2c(Br)cc(Br)cc2c(=O)s1)C1CCC1	i	i	91	nt	i	i
COc1cccc(-c2nc(N3CCCCC3C)c3ccccc3n2)c1O (stereo not given)	i	i	i	63.5	i	i
COc1cc2ccccc2cc1C(=O)Nc1ccc(N2CCN(C(=O)C(C)C)CC2)cc1	nt	i	nt	nt	i	i
CCOC(=O)c1c(NC(=O)Nc2ccc(Cl)cc2)sc(C)c1C	i	i	i	i	i	i
COc1ccc(/C=N/n2cc(-c3ccccc3)nc2N)cc1	i	i	i	i	i	i
Cc1cccc(/C(N)=N/OC(=O)N2c3ccccc3Sc3ccccc32)c1	i	i	i	66.7	i	i
CCn1c(=O)cc(C(=O)OC)sc1=Nc1ccc(F)c(F)c1	i	i	96	i	i	i
CC(=O)Oc1ccc([N+](=O)[O-])cc1N1C(=O)c2ccccc2C1=O	i	i	i	i	i	i
Cc1ccc(NS(=O)(=O)c2cc(NC(=O)c3ccc4c(c3)NC(=O)CS4)ccc2C)c(C)c1	i	i	i	i	i	21.6
O=C(Nc1cccc2c1C(=O)NC2=O)c1ccc(S(=O)(=O)N2CCCC2)cc1	nt	i	nt	i	i	i
Cc1cc(-c2cccs2)c2c(N)c(C(=O)c3ccc4c(c3)OCO4)sc2n1	133	i	i	i	i	21
OC[C@@H]1CN(CCc2ccccc2)C[C@H](n2cnc3c(N4CCOCC4)ncnc32)O1	nt	i	nt	nt	i	nt
CCOc1ccc(-n2c(C)c(C(C)=O)c3cc(O)ccc32)cc1	nt	i	nt	nt	i	i
O=C(c1cc(-c2ccc(F)cc2)on1)N1CCCCCC1	nt	i	nt	nt	i	i
COC(=O)[C@@]12C[C@@H](CC(=O)NCCC(C)C)C(=O)N(Cc3ccc4c(c3)OCO4)C1=CCC(C)(C)C2	nt	i	nt	nt	i	nt
Cc1ccccc1OCc1nc2ccccc2c(=O)n1/N=C/c1c[nH]c2ccccc12	i	i	88	i	i	i
CCN(CC)CCNC(=O)Cn1c(-c2ccccn2)nc2ccccc21	i	i	i	61	i	i
O=C(Nc1ccc(S(=O)(=O)N2CCOCC2)cc1)c1ccc(Br)o1	i	i	i	i	i	26
SMILES	EBV gp42 inh	TbMetRS inhib	CHOP inh	WT yeast gro inh	MPTP inh	GRIN3A LBD mod
Nc1nc2ccc(Cl)cc2c2nc(-c3ccco3)nn12	i	nt	i	i	nt	nt
N#C/C(=C/c1ccc(F)cc1)c1nnc(NC(=O)c2ccccc2)s1	i	i	73	nt	i	i
COc1ccc(C(=O)Nc2ccc(S(=O)(=O)N3CCCC3)cc2)cc1	i	i	i	i	i	14.4
O=C(Nc1ccc(Cl)cc1F)c1cc(S(=O)(=O)N2CCCCC2)ccc1F	i	i	i	i	i	13
Cc1nc(Nc2ccccc2Br)c2nnn(Cc3ccccc3)c2n1	nt	i	nt	nt	i	i
CC(=O)O[C@H]1CC[C@H]2[C@@H]3CCc4cc(O)ccc4[C@H]3CC[C@]12C	i	i	76	i	i	i
O=C1CCCC(O)=C1N=Nc1ccc(Cl)c(Cl)c1	i	i	i	i	i	i
O=C(/C=C/c1ccccc1)Nc1ccc(NC(=O)c2cccs2)cc1	i	i	i	nt	i	29
COc1ccc(/C=N/NC(=O)c2ccncc2)cc1CN1CCOCC1	i	i	i	nt	i	12
Oc1ccc(C[C@H]2CNC(=S)N2CC2CCCN2C[C@H](Cc2ccc(O)cc2)N2C[C@H](Cc3ccccc3)N(CC3CCCCC3)C2=S)cc1 (stereo not given in full)	nt	i	nt	nt	i	33
CCOC(=O)c1nc(Nc2ccc(C(=O)O)cc2)c2ccccc2n1	i	i	i	i	i	14
CCOc1cc(NC(=O)c2ccco2)c(OCC)cc1NC(=O)CCc1ccccc1OC	i	i	i	i	i	15.5
Cc1ccc(NS(=O)(=O)c2ccc(C)c(NC(=O)COc3ccccc3)c2)c(C)c1	i	i	i	58.3	i	i

High-throughput results from PubChem.
